Screens deposited in PubChem BioAssay by several laboratories.
In the library only some 3.2% were active in any assay of this set; here they are far more common.
MEKK3 PB1 HTS – modulators of MEKK3-MEK5 PB1 binding, primary screen, biochemical, wildtype MEKK3, multiplex bead flow cytometry, Alexa488-MEK5. AID 1529, 2009. Mitogen-activated protein kinase kinase kinase 3 (Homo sapiens), Q99759. 290,000 tested, 1.4% active. binding response (% of control), % at 10 µM. bead-based flow cytometry, Alexa488-MEK5 binding to MEKK3; actives lie on both sides; 0 = blocked by unlabeled MEK5, 100 = vehicle;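 active = binding response more than 3 SD above or below the average of its plate-row segment, actives on both sides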;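 also: Alexa488 bead fluorescence after subtracting the streptavidin-only scavenger bead signal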
Pemphigus Ab inh – inhibitors of pemphigus antibody binding to DSG3, primary screen, biochemical, bead-based, flow cytometry, scFv-GFP; DSG3-coupled beads, scFv-anti-DSG3-GFP binding; hits give low values; binding (percent of control), % at 10 µM; 310,000 tested, 0.48% active;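 active = binding more than 3 SD below its plate's average and above zero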;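 also: hits lower antibody fragment binding to DSG3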
MEKK2 WT-MEK5 – modulators of MEK5 binding to wildtype MEKK2, primary screen, biochemical, multiplex bead flow cytometry, Alexa488-MEK5; Mitogen-activated protein kinase kinase kinase 2 (Homo sapiens), Q9Y2U5; Alexa488-MEK5 binding to MEKK2 WT; actives lie on both sides; binding response (% of control), % at 10 µM; 290,000 tested, 1.1% active; in the data active = binding response below about 67% or above about 130%
Apaf-1 inh – inhibitors of human Apaf-1 apoptosome, primary screen, biochemical, DEVD-Rh110 fluorescence, uHTS. Apoptotic protease-activating factor 1 (Homo sapiens), O14727. reconstituted apoptosome caspase-3 activity. inhibition, % at 20 µM. 330,000 tested, 0.71% active. AID 489030, 2010; active = inhibition of at least 40% at 20 µM;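 also: plate controls were DMSO wells for no effect and DEVD-CHO caspase inhibitor wells for full effect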
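detection = Rh110 fluorescence intensity | test system = biochemical Apaf-1 apoptosome reconstitution | also added = cytochrome c and DEVD-Rh110 substrate | schedule = 30 min plus 50 min, RT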
UBC13 polyUb – UBC13 polyubiquitin chain formation inhibitors, primary screen, biochemical, TR-FRET, uHTS; Ubiquitin-conjugating enzyme E2 N (Homo sapiens), P61088; inhibition, % at 20 µM; 330,000 tested, 0.47% active; in the data active = inhibition above about 45%, passing the limit was not always enough
Target sequence (P61088 whole entry, looked up): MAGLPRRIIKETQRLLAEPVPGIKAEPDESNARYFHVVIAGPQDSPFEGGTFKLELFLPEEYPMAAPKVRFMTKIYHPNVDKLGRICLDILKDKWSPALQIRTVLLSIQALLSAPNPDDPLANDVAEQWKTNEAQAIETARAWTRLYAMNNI
MEKK2 mut-MEK5 – MEK5 binding signal on mutant MEKK2 PB1, primary screen, biochemical, multiplex bead flow cytometry, Alexa488-MEK5; 290,000 tested, 0.35% active; Alexa488-MEK5 binding to MEKK2 mutant; percent response, % at 10 µM; in the data active = percent response above about 24%, passing the limit was not always enough
Casp3 counter – CASP3 inhibitor validation, counterassay for project on UBE2N polyubiquitination blockers, biochemical, one dose; inhibition, % at 20 µM; Recombinant caspase-3, Caspase-Glo 3/7 luminescence, 60 min; shares compounds with UBC13 polyUb; 1,400 tested, 4% active;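 active = mean inhibition across replicates above about 26%, limit read from the data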;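 also: plate controls were DMSO with caspase-3 for no effect and DMSO wells lacking enzyme for full effect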
Target sequence (P42574 whole entry, looked up): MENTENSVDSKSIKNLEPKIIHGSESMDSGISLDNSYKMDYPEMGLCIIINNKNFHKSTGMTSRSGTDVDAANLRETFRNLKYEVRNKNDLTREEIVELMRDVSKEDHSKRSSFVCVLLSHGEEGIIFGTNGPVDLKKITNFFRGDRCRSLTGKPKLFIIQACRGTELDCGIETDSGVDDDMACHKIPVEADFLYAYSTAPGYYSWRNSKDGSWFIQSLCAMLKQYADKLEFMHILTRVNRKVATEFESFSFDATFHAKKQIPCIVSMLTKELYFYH
UBC13 confirm – UBC13 polyubiquitination inhibitors, single-point retest, confirmation, biochemical, TR-FRET, single concentration. AID 488859, 2010. inhibition, % at 10 µM. shares compounds with UBC13 polyUb. 1,400 tested, 68% active; in the data active = inhibition above about 45%
The depositor's hits bear a star; ? = inconclusive; nt = no result shown.

SMILES | MEKK3 PB1 HTS | Pemphigus Ab inh | MEKK2 WT-MEK5 | Apaf-1 inh | UBC13 polyUb | MEKK2 mut-MEK5 | Casp3 counter | UBC13 confirm
CSc1ccc(/C=C/C(=O)c2c(O)cc(C)oc2=O)cc1 | 102.0 | 109.0 | 99.0 | 22.9 | -9.2 | 5.0 | nt | nt
COC(=O)CCC(=O)Nc1cccc2c(NC(=O)CCC(=O)OC)cccc12 | 90.0 | 104.7 | 90.0 | 8.5 | -13.7 | -8.0 | nt | nt
CC1=CC(=O)C(Sc2ccc(C)cc2)=CC1=O | nt | 85.5 | nt | nt | nt | nt | nt | nt
CCC(=O)NC(c1cc(Cl)c2ccccc2c1O)C(C)C (stereo unspecified) | nt | 96.7 | nt | 9.7 | 70.9* | nt | 2.5 | 55.9*
Cc1cc(NC(=O)C(Cl)Cl)cc2c1OCO2 | nt | 94.3 | nt | nt | nt | nt | nt | nt
COc1ccc(-c2cc3ccccc3s2)cc1[C@H]1[C@H]2C=CC[C@@H](C)[C@@H]2C(=O)N1Cc1ccccc1 | 96.0 | 99.5 | 93.0 | 0.9 | 48.4* | -4.0 | 60.3* | 34.4
N#C/C(=C\c1c(N2CCN(c3ccccc3)CC2)nc2ccccn2c1=O)C(N)=O | 106.0 | 96.8 | 104.0 | 1.0 | 7.5 | 1.0 | nt | nt
COc1cc(OC)cc(C(=O)NNC(=O)C2CCC2)c1 | nt | 98.5 | nt | nt | nt | nt | nt | nt
Cc1ccc(S(=O)(=O)N2CCOCC2)cc1NC(=O)COC(=O)c1ccc(OCc2c(C)noc2C)cc1 | 96.0 | 107.3 | 99.0 | 16.1 | -6.6 | -2.0 | nt | nt
Cc1ccc(-c2oc3ncnc(N)c3c2-c2ccc(C)cc2)cc1 | 97.0 | nt | 97.0 | 24.6 | 88.3* | -8.0 | -1.5 | 82.2*
COc1cccc(C(=O)Nc2cc(C)nn2-c2ccccc2)c1OC | 94.0 | 97.7 | 95.0 | -4.3 | 3.4 | 1.0 | nt | nt
O=C(Nc1cccnc1)c1sc(Nc2ccccc2)nc1-c1ccccc1 | 98.0 | 97.0 | 95.0 | 9.4 | 47.8* | -2.0 | -2.0 | 11.4
NC(=O)c1nsc(C(=O)N(c2ccccc2F)C(C(=O)NCc2ccc(F)cc2)c2ccc(O)cc2)c1N (stereo unspecified) | 97.0 | 95.4 | 97.0 | 15.3 | 47.0* | 3.0 | 1.9 | 48.9*
CC1(C)Cc2c(sc(NC(=O)c3ccc4c(c3)OCCO4)c2C(N)=O)C(C)(C)N1 | 109.0 | 102.7 | 124.0 | 4.3 | 54.6* | 12.0 | -3.9 | 70.2*
COc1ccc(NC(=O)COC(=O)CCc2nc3ccccc3c(=O)[nH]2)c(OC)c1 | nt | 101.7 | nt | -4.9 | 1.1 | nt | nt | nt
CN1CCN(C(CNS(=O)(=O)c2ccc([N+](=O)[O-])cc2)c2ccc(F)cc2)CC1 (stereo unspecified) | nt | 102.2 | nt | 0.0 | -1.8 | nt | nt | nt
CN(C)S(=O)(=O)c1cccc(COc2ncnc3c(Cl)cc(Cl)cc23)c1 | 101.0 | 103.0 | 101.0 | 3.0 | 63.7* | -3.0 | 5.9 | 76.4*
C/C(=N/NC(=O)c1ccc(C(C)(C)C)cc1)c1ccccn1 | nt | 99.7 | nt | 9.3 | 50.7* | nt | 61.2* | 100.8*
CSc1nc(N2CCOCC2)c2c(c1C#N)CCCCC2 | 102.0 | 115.0 | 106.0 | 13.4 | 52.6* | 7.0 | 0.6 | ?
CCOC(COC(=O)c1ccccc1C(=O)O)c1ccccc1 (stereo unspecified) | nt | 106.2 | nt | nt | nt | nt | nt | nt
N#CC1c2ccccc2C=CN1C(=O)N(c1ccccc1)c1ccccc1 (stereo unspecified) | nt | 117.0 | nt | nt | nt | nt | nt | nt
Cc1ccc(C(C)C)cc1-n1nnc(-c2cccc(Cc3ccc4ccccc4c3)c2)c1C(C)O (stereo unspecified) | nt | 104.7 | nt | nt | nt | nt | nt | nt
COCC(=O)Nc1ccc2c(c1)OCC(=O)N2Cc1ccccc1F | 101.0 | 94.7 | 98.0 | -0.9 | -2.3 | 0.0 | nt | nt
COCCCNC(=S)NNC(=O)c1ccccn1 | 82.0 | 106.7 | 73.0 | 3.4 | 88.8* | -16.0 | 1.5 | 101.1*
CCCCOc1ccc(C(=O)NNC(=O)c2cnccn2)cc1OC | nt | 96.9 | nt | -5.0 | 64.3* | nt | -2.7 | 23.7
SMILES | MEKK3 PB1 HTS | Pemphigus Ab inh | MEKK2 WT-MEK5 | Apaf-1 inh | UBC13 polyUb | MEKK2 mut-MEK5 | Casp3 counter | UBC13 confirm
CN(CCNC(=O)C1CCN(c2ncnc3c2nc2n3CCCCC2)CC1)Cc1ccccc1 | 106.0 | nt | 110.0 | -3.5 | 91.0* | 6.0 | -0.8 | 106.1*
COc1cc2[nH]c(=S)nc(Nc3ccc(NC(C)=O)cc3)c2cc1OC | 85.0 | 91.0 | 78.0 | -10.9 | 46.3* | -14.0 | 3.8 | 47.8*
NC1=NC[C@H](Cc2ccc(O)cc2)N1CCc1cc(C(F)(F)F)cc(C(F)(F)F)c1 | 89.0 | 108.4 | 94.0 | 28.0 | 51.6* | 8.0 | -6.0 | 33.1
CCOC(=O)C1CCCN(C(=O)Cn2c(=O)c3cccn3c3cccnc32)C1 (stereo unspecified) | 102.0 | 86.9 | 102.0 | -2.1 | 4.6 | 1.0 | nt | nt
Cc1nc2nc(-c3ccco3)[nH]n2c(=O)c1Cc1ccccc1 | 101.0 | 102.9 | 103.0 | 29.1 | 1.2 | 5.0 | nt | nt
O=C(COc1ccc(Cc2ccccc2)cc1)c1ccc(F)cc1 | 99.0 | 100.6 | 101.0 | 15.8 | 45.1* | 1.0 | 48.6* | 8.0
O=C(COC(=O)c1cc(=O)[nH]c(=O)[nH]1)Nc1cccc(Cl)c1 | nt | 97.9 | nt | 2.6 | 66.3* | nt | 3.3 | 51.2*
COc1cc(-c2cc(C(=O)Nc3ccc(S(N)(=O)=O)cc3)c3ccccc3n2)cc(OC)c1OC | 105.0 | nt | 99.0 | 14.6 | 59.8* | 5.0 | -0.8 | 47.5*
Cc1cccc2sc(N(CCN3CCOCC3)C(=O)CCS(=O)(=O)c3ccccc3)nc12 | nt | 104.4 | nt | 10.0 | 58.8* | nt | 0.3 | 79.0*
Cc1cccc2c1c(N=NC(N)=S)c(O)n2C1OC(CO)C(O)C(O)C1O (stereo unspecified) | 108.0 | 118.4 | 112.0 | -18.0 | 67.3* | 8.0 | 4.8 | 96.9*
Cc1ccc(C(C(=O)NCC2CCCO2)N(C(=O)c2snc(C(N)=O)c2N)c2ccc(F)cc2)o1 (stereo unspecified) | 100.0 | 104.9 | 104.0 | 13.3 | 46.3* | 2.0 | -4.6 | 38.9
